# According to ChEMBL document CHEMBL1212781, “VIM-19, a metallo-beta-lactamase with increased carbapenemase activity from Escherichia coli and Klebsiella pneumoniae” (2010):
# What was measured:
# Escherichia coli [1] = assay: Antimicrobial activity in Escherichia coli TOP10 hourbouring recombinant plasmid VIM-4 by Etest in presence of 4 ug/ml Tazobactam; assay type: functional
# In short: (§1)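 Recombinant plasmids were carried in the TOP10 cloning host. The N215K variant was made by site-directed mutagenesis using pVIM-1 as PCR template. MIC by Etest on Mueller-Hinton agar at 37°C, with CLSI interpretation.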
# Escherichia coli [2] = assay: Antimicrobial activity in Escherichia coli J53 strain; assay type: functional
# In short: (§2)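 MICs were determined by Etest on Mueller-Hinton agar plates incubated at 37°C. Susceptibility was interpreted according to CLSI guidelines.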
# Escherichia coli [3] = assay: Antimicrobial activity in Escherichia coli TOP10 harbouring recombinant plasmid VIM-1-N215K by Etest in presence of 4 ug/ml Tazobactam; assay type: functional; in short: as §1
# Escherichia coli [4] = assay: microbe, parasite or virus in culture; assay type: functional; details: TOP10
# Escherichia coli [5] = assay: microbe, parasite or virus in culture; assay type: functional; details: TOP10; remark: listed apart in the source
# Escherichia coli [6] = assay: Antimicrobial activity in Escherichia coli TOP10 strain; assay type: functional; in short: as §2
# Escherichia coli [7] = assay: Antimicrobial activity in Escherichia coli DIH-1 expressing beta-lactamase VIM-19 by Etest; assay type: functional
# In short: (§3)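 MICs read by Etest on Mueller-Hinton agar incubated at 37°C. Susceptibility was categorized according to CLSI guidelines. Transconjugants were obtained in E. coli J53 by liquid mating at 37°C, with selection on agar containing amoxicillin (50 μg/ml) and azide (100 μg/ml).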
# Escherichia coli [8] = assay: Antimicrobial activity in Escherichia coli TOP10 strain harbouring recombinant plasmid VIM-1 by Etest in presence of 4 ug/ml Tazobactam; assay type: functional; in short: as §1
# Escherichia coli [9] = assay: Antimicrobial activity in Escherichia coli J53 transconjugate with Escherichia coli DIH-1 expressing natural plasmid containing beta-lactamase VIM-19 in presence of 4 ug/ml Tazobactam; assay type: functional
# In short: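 Transconjugant came from liquid mating-out at 37°C into azide-resistant J53, selected on agar with amoxicillin (50 μg/ml) plus azide (100 μg/ml). MIC by Etest on Mueller-Hinton agar at 37°C, with CLSI interpretation.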
# Klebsiella pneumoniae [10] = assay: Antimicrobial activity in Klebsiella pneumoniae DIH-2 clinical isolate expressing beta-lactamase VIM-19 by Etest in presence of 4 ug/ml Tazobactam; assay type: functional; in short: as §3
# Escherichia coli [11] = assay: Antimicrobial activity in Escherichia coli DIH-1 expressing beta-lactamase VIM-19 by Etest in presence of 4 ug/ml Tazobactam; assay type: functional; in short: as §3
# Escherichia coli [12] = assay: Antimicrobial activity in Escherichia coli TOP10 hourbouring recombinant plasmid VIM-19 by Etest in presence of 4 ug/ml Tazobactam; assay type: functional; in short: as §1
# Escherichia coli [13] = assay: microbe, parasite or virus in culture; assay type: functional; details: TOP10; remark: listed apart in the source
# Escherichia coli [14] = assay: Antimicrobial activity in Escherichia coli J53 transconjugate with Escherichia coli DIH-1 expressing natural plasmid containing beta-lactamase VIM-19; assay type: functional
# In short: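 Transconjugants came from liquid mating-out at 37°C with azide-resistant E. coli J53 as recipient, selected on agar with amoxicillin (50 μg/ml) plus azide (100 μg/ml). MICs were then read by Etest on Mueller-Hinton agar at 37°C and interpreted per CLSI.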
# Escherichia coli [15] = assay: Antimicrobial activity in Escherichia coli TOP10 strain in presence of 4 ug/ml Tazobactam; assay type: functional
# In short: (§4)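 MIC by Etest on Mueller-Hinton agar plates at 37°C, with susceptibility interpreted per CLSI guidelines.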
# Klebsiella pneumoniae [16] = assay: Antimicrobial activity in Klebsiella pneumoniae DIH-2 clinical isolate expressing beta-lactamase VIM-19 by Etest; assay type: functional
# Escherichia coli [17] = assay: Antimicrobial activity in Escherichia coli J53 strain in presence of 4 ug/ml Tazobactam; assay type: functional; in short: as §4
# Escherichia coli [18] = assay: microbe, parasite or virus in culture; assay type: functional; details: TOP10; remark: listed apart in the source
# [19] = system: CC(C)(O/N=C(\C(=O)N[C@@H]1C(=O)N2C(C(=O)[O-])=C(C[n+]3ccccc3)CS[C@H]12)c1csc(N)n1)C(=O)O; assay: (§5) Ratio of Kcat to Km for beta-lactamase VIM-1 expressed in Escherichia coli TOP10 by spectrophotometry
# [20] = system: CO[C@@]1(NC(=O)Cc2cccs2)C(=O)N2C(C(=O)O)=C(COC(N)=O)CS[C@@H]21; assay: as §5
# [21] = system: CC1(C)S[C@@H]2[C@H](NC(=O)Cc3ccccc3)C(=O)N2[C@H]1C(=O)O; assay: as §5
# [22] = system: CO/N=C(\C(=O)N[C@@H]1C(=O)N2C(C(=O)O)=C(COC(C)=O)CS[C@H]12)c1csc(N)n1; assay: as §5
# [23] = system: C[C@@H](O)[C@H]1C(=O)N2C(C(=O)O)=C(S[C@@H]3CN[C@H](C(=O)N(C)C)C3)[C@H](C)[C@H]12; assay: as §5
# [24] = system: CCN1CCN(C(=O)N[C@@H](C(=O)N[C@@H]2C(=O)N3[C@@H]2SC(C)(C)[C@@H]3C(=O)O)c2ccccc2)C(=O)C1=O; assay: as §5
# [25] = system: CC(C)(O/N=C(\C(=O)N[C@@H]1C(=O)N2C(C(=O)[O-])=C(C[n+]3ccccc3)CS[C@H]12)c1csc(N)n1)C(=O)O; assay: (§6) Hydrolytic activity of beta-lactamase VIM-1 expressed in Escherichia coli TOP10 by spectrophotometry
# [26] = system: CO[C@@]1(NC(=O)Cc2cccs2)C(=O)N2C(C(=O)O)=C(COC(N)=O)CS[C@@H]21; assay: as §6
# [27] = system: CC1(C)S[C@@H]2[C@H](NC(=O)Cc3ccccc3)C(=O)N2[C@H]1C(=O)O; assay: as §6
# [28] = system: CO/N=C(\C(=O)N[C@@H]1C(=O)N2C(C(=O)O)=C(COC(C)=O)CS[C@H]12)c1csc(N)n1; assay: as §6
# [29] = system: C[C@@H](O)[C@H]1C(=O)N2C(C(=O)O)=C(S[C@@H]3CN[C@H](C(=O)N(C)C)C3)[C@H](C)[C@H]12; assay: as §6
# [30] = system: CCN1CCN(C(=O)N[C@@H](C(=O)N[C@@H]2C(=O)N3[C@@H]2SC(C)(C)[C@@H]3C(=O)O)c2ccccc2)C(=O)C1=O; assay: as §6
# [31] = system: CC(C)(O/N=C(\C(=O)N[C@@H]1C(=O)N2C(C(=O)[O-])=C(C[n+]3ccccc3)CS[C@H]12)c1csc(N)n1)C(=O)O; assay: (§7) Ratio of Kcat to Km for beta-lactamase VIM-19 expressed in Escherichia coli TOP10 by spectrophotometry
# In short: (§8)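 Enzyme came from E. coli TOP10 (pVIM-19) grown overnight at 37°C in Trypticase soy broth with amoxicillin (100 μg/ml) and kanamycin (30 μg/ml). The sonicated, cleared extract was purified on Q-Sepharose with a 0–1 M NaCl gradient, in Bis-Tris then cacodylate pH 6.5 buffers.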
# [32] = system: CO[C@@]1(NC(=O)Cc2cccs2)C(=O)N2C(C(=O)O)=C(COC(N)=O)CS[C@@H]21; assay: as §7; in short: as §8
# [33] = system: CC1(C)S[C@@H]2[C@H](NC(=O)Cc3ccccc3)C(=O)N2[C@H]1C(=O)O; assay: as §7; in short: as §8
# [34] = system: CO/N=C(\C(=O)N[C@@H]1C(=O)N2C(C(=O)O)=C(COC(C)=O)CS[C@H]12)c1csc(N)n1; assay: as §7; in short: as §8
# [35] = system: C[C@@H](O)[C@H]1C(=O)N2C(C(=O)O)=C(S[C@@H]3CN[C@H](C(=O)Nc4cccc(C(=O)O)c4)C3)[C@H](C)[C@H]12; assay: as §7; in short: as §8
# [36] = system: C[C@@H](O)[C@H]1C(=O)N2C(C(=O)O)=C(S[C@@H]3CN[C@H](C(=O)N(C)C)C3)[C@H](C)[C@H]12; assay: as §7; in short: as §8
# [37] = system: CCN1CCN(C(=O)N[C@@H](C(=O)N[C@@H]2C(=O)N3[C@@H]2SC(C)(C)[C@@H]3C(=O)O)c2ccccc2)C(=O)C1=O; assay: as §7; in short: as §8
# [38] = system: CC(C)(O/N=C(\C(=O)N[C@@H]1C(=O)N2C(C(=O)[O-])=C(C[n+]3ccccc3)CS[C@H]12)c1csc(N)n1)C(=O)O; assay: (§9) Hydrolytic activity of beta-lactamase VIM-19 expressed in Escherichia coli TOP10 by spectrophotometry; in short: as §8
# [39] = system: CO[C@@]1(NC(=O)Cc2cccs2)C(=O)N2C(C(=O)O)=C(COC(N)=O)CS[C@@H]21; assay: as §9; in short: as §8
# [40] = system: CC1(C)S[C@@H]2[C@H](NC(=O)Cc3ccccc3)C(=O)N2[C@H]1C(=O)O; assay: as §9; in short: as §8
# [41] = system: CO/N=C(\C(=O)N[C@@H]1C(=O)N2C(C(=O)O)=C(COC(C)=O)CS[C@H]12)c1csc(N)n1; assay: as §9; in short: as §8
# [42] = system: C[C@@H](O)[C@H]1C(=O)N2C(C(=O)O)=C(S[C@@H]3CN[C@H](C(=O)Nc4cccc(C(=O)O)c4)C3)[C@H](C)[C@H]12; assay: as §9; in short: as §8
# [43] = system: C[C@@H](O)[C@H]1C(=O)N2C(C(=O)O)=C(S[C@@H]3CN[C@H](C(=O)N(C)C)C3)[C@H](C)[C@H]12; assay: as §9; in short: as §8
# [44] = system: CCN1CCN(C(=O)N[C@@H](C(=O)N[C@@H]2C(=O)N3[C@@H]2SC(C)(C)[C@@H]3C(=O)O)c2ccccc2)C(=O)C1=O; assay: as §9; in short: as §8
compound,measurement,setting,value
CCN1CCN(C(=O)N[C@@H](C(=O)N[C@@H]2C(=O)N3[C@@H]2SC(C)(C)[C@@H]3C(=O)O)c2ccccc2)C(=O)C1=O [PIPERACILLIN],MIC,Escherichia coli [1],256 µg/mL
same,MIC,Escherichia coli [2],1 µg/mL
same,MIC,Escherichia coli [3],256 µg/mL
same,MIC,Escherichia coli [4],256 µg/mL
same,MIC,Escherichia coli [5],256 µg/mL
same,MIC,Escherichia coli [6],1 µg/mL
same,MIC,Escherichia coli [7],> 512 µg/mL
same,MIC,Escherichia coli [8],256 µg/mL
same,MIC,Escherichia coli [9],256 µg/mL
same,MIC,Klebsiella pneumoniae [10],> 512 µg/mL
same,MIC,Escherichia coli [11],> 512 µg/mL
same,MIC,Escherichia coli [12],256 µg/mL
same,MIC,Escherichia coli [13],256 µg/mL
same,MIC,Escherichia coli [14],256 µg/mL
same,MIC,Escherichia coli [15],1 µg/mL
same,MIC,Klebsiella pneumoniae [16],> 512 µg/mL
same,MIC,Escherichia coli [17],1 µg/mL
same,MIC,Escherichia coli [18],256 µg/mL
CC1(C)S[C@@H]2[C@H](NC(=O)[C@H](C(=O)O)c3ccsc3)C(=O)N2[C@H]1C(=O)O [TICARCILLIN],MIC,Escherichia coli [2],4 µg/mL
same,MIC,Escherichia coli [4],> 512 µg/mL
same,MIC,Escherichia coli [5],> 512 µg/mL
same,MIC,Escherichia coli [6],4 µg/mL
same,MIC,Escherichia coli [7],> 512 µg/mL
same,MIC,Escherichia coli [14],> 512 µg/mL
same,MIC,Klebsiella pneumoniae [16],> 512 µg/mL
BlaVIM-1 (Escherichia coli) (from UniProt Q8GDC1),kcat/Km,[19],0.1 µM⁻¹ s⁻¹
same,kcat/Km,[20],0.2 µM⁻¹ s⁻¹
same,kcat/Km,[21],0.05 µM⁻¹ s⁻¹
same,kcat/Km,[22],0.7 µM⁻¹ s⁻¹
same,kcat/Km,[23],0.3 µM⁻¹ s⁻¹
same,kcat/Km,[24],0.5 µM⁻¹ s⁻¹
same,Km,[25],800 µM
same,kcat,[25],60 s⁻¹
same,Km,[26],130 µM
same,Km,[27],850 µM
same,Km,[28],250 µM
same,Km,[29],50 µM
same,Km,[30],3.5 mM
Metallo-beta-lactamase VIM-19 (Escherichia coli) (from UniProt D2D9J0),kcat/Km,[31],0.02 µM⁻¹ s⁻¹
same,kcat/Km,[32],0.5 µM⁻¹ s⁻¹
same,kcat/Km,[33],5 µM⁻¹ s⁻¹
same,kcat/Km,[34],30 µM⁻¹ s⁻¹
same,kcat/Km,[35],0.1 µM⁻¹ s⁻¹
same,kcat/Km,[36],2 µM⁻¹ s⁻¹
same,kcat/Km,[37],4 µM⁻¹ s⁻¹
same,Km,[38],> 1000 µM
same,kcat,[38],> 20 s⁻¹
same,Km,[39],60 µM
same,kcat,[39],30 s⁻¹
same,Km,[40],300 µM
same,kcat,[40],1300 s⁻¹
same,Km,[41],30 µM
same,kcat,[41],900 s⁻¹
same,Km,[42],200 µM
same,kcat,[42],15 s⁻¹
same,Km,[43],15 µM
same,kcat,[44],860 s⁻¹
